The source made the active and inactive calls.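 Rule for the calls, unless noted: active = viability at or below 10% of carrier control in both of two separate runs; inconclusive = viability at or below 10% in only one of the two runs; inactive = the rest.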

The nature of test [1]: Her2 expression decrease, cell viability multiplex – SKBR3 breast tumor cells, AlphaScreen, ATP viability, primary screen (AID 461;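 active = Her2 level under about 52% in both replicate screens, with viability over 70% of control, limit read from the data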;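 for Her2 level: lower value means less Her2 protein in the cells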;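 for viability: percent of carrier control wells set as 100% viability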). To be noted: SKBR3 Her2 protein level, 18-24 h, measured here: SKBR3 viability, ATP luminescence, at 10 µM. Background: In Alpha technology, singlet oxygen from a donor bead excites a nearby acceptor bead.
Test [2] addresses Receptor tyrosine-protein kinase erbB-2 (Homo sapiens) (UniProt P04626). Described as above. To be noted: 18-24 h, at 10 µM, stronger effect = lower value.
Test [3] in a line: reduced viability of SK-BR-3 breast cancer cells – cell-based, 24 h, human, pilot screen (AID 572).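 Note: compound exposure lasted between 18 and 24 h rather than exactly 24 h; 100% = carrier-treated control wells.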 Conditions: SK-BR-3 viability, CellTiter-Glo luminescence, at 10 µM, stronger effect = lower value. On the technique in general: Cellular ATP, detected with luciferase, serves as a proxy for viable cell number.
A short description of test [4]: HUVEC growth inhibition – cell-based, human, primary screen (AID 575;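 active = viability at or below 30% in both replicate assays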;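 note: 100% = median of untreated cell wells with 0.1% DMSO on each plate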). Conditions: HUVEC proliferation, CellTiter-Glo luminescence, 72 h; at 10 µM; stronger effect = lower value. The procedure, abridged: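 System: primary human umbilical vein endothelial cells; Quantity: 1250 endothelial cells in each well; Buffer or medium: supplemented EBM, 2% fetal bovine serum; Doses: one dose, 10 µM final, 0.1% DMSO; Incubation: 72 h compound incubation; Technique: ATP-based CellTiter-Glo luminescent read; Evaluation: percent of median DMSO-control luminescence; Controls: vehicle and MePR control wells.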

Test [5] is described as follows: H69AR cell proliferation blockers – human, duplicate replicates, primary screen (AID 580;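 active = viability at or under a set limit in both replicates, limit being median viability minus 3 SD, cut at about 48% in these data, passing the limit was not always enough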;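 note: 100% = mean luminescence of untreated wells and 0% = no signal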). To be noted: H69AR lung tumor cells viability, ATP luminescence, 72 h; at 10 µM; stronger effect = lower value.
The nature of test [6]: MRP1 drug-resistance reversers in H69AR cells – cell-based, doxorubicin co-treatment, pilot screen (AID 601;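 active = viability loss from added drug above about 55%, and viability with drug at most 40%, in both replicates, limit read from the data, passing the limit was not always enough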). To be noted: CellTiter-Glo, 72 h, at 10 µM; for differential viability (reversal): stronger effect = higher value.
Test [7] in a line: yeast transport mutant growth inhibition pilot in 384-well plates, post-Golgi transport modulator project (AID 636; in the data active = inhibition above about 31%). To be noted: absorbance 615 nm, about 18 h, stronger effect = higher value.
A short description of test [8]: growth suppression of yeast trafficking mutant, preliminary HTS, modulators of trafficking downstream of Golgi apparatus project, 1536-format plate, OD 615 nm (AID 637; in the data active = inhibition above about 30%). Conditions: yeast transport mutant growth, absorbance 615 nm, 18 h; stronger effect = higher value.
The mark [9] stands for this setting: H69AR cells + 2 uM doxorubicin, measured here: viability with 2 uM doxorubicin, stronger effect = lower value.
Setting [10] is: H69AR cells, compound alone cytotoxicity.

Chain of Receptor tyrosine-protein kinase erbB-2 (Homo sapiens) (P04626 whole entry, looked up): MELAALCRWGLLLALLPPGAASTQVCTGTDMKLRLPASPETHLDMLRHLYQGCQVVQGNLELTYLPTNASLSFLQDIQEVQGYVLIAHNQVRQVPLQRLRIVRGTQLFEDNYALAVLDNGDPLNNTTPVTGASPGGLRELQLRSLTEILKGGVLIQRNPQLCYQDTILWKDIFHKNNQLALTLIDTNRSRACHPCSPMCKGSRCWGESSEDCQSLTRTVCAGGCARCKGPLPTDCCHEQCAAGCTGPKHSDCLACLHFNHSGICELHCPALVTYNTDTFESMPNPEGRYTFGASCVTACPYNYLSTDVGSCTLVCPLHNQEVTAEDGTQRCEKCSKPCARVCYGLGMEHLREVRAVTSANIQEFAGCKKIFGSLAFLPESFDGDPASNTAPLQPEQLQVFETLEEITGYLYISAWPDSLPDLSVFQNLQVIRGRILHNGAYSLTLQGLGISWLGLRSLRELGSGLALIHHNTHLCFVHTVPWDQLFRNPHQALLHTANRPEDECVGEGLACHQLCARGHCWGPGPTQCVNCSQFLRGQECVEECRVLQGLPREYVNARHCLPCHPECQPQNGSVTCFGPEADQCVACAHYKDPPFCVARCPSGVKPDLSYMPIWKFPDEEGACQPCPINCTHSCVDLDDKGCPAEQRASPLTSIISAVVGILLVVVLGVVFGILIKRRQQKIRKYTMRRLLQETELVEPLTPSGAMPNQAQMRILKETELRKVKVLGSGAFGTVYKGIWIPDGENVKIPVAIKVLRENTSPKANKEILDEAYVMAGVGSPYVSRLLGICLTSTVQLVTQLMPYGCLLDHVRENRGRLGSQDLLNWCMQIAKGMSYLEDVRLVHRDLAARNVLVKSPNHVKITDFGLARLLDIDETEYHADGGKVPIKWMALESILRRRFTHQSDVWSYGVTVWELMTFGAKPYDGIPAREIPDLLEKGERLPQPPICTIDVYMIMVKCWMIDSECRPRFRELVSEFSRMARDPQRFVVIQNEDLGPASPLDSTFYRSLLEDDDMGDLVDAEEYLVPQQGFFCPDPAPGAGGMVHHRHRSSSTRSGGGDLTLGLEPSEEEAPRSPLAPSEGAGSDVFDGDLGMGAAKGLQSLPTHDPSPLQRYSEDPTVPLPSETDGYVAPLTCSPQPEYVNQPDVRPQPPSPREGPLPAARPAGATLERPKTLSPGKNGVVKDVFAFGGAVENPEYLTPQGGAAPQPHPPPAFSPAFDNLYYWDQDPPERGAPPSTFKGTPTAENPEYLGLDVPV

As for `COc1cccc(-c2nc(CS(=O)CC(=O)NCCCOC(C)C)c(C)o2)c1` (stereo not given), the viability (usually a read-out of living cells in per cent, often relative to untreated cells) is 102% in test [1]; 102% (inactive) in test [3]; 118% (inactive) in test [4]; 101% (inactive) in test [5]; 95.1% in test [6] (setting [9]); 101% in test [6] (setting [10]). Further, in test [2], the Her2 level was 108% (inactive). Further, the differential viability (reversal) in test [6] (H69AR cells + 2 uM doxorubicin) was 6.34% (inactive). The inhibition – broadly, the change of the read-out against control, counted positive when it falls – in test [7] is -1.6% (inactive); in test [8], -6.94% (inactive).
Consider `CCN(CC)CCNC(=O)CCn1c(=S)[nH]c2cc3c(cc2c1=O)OCO3`, for which the viability in test [1] is 79%; in test [3], 79% (inactive); in test [4], 89.8% (inactive); in test [5], 90.1% (inactive); in test [6] (setting [9]), 89.8%; in test [6] (setting [10]), 90.1%. Further, the Her2 level in test [2] was 89.5% (inactive). In addition, the differential viability (reversal) in test [6] (H69AR cells + 2 uM doxorubicin) is 0.295% (inactive). The figures for the inhibition in test [7] and in test [8] were -4.59% (inactive) and -2.3% (inactive), respectively.
In the case of `COc1cccc(Oc2ccc(N)cn2)c1`, the viability in test [1] is 87%; in test [3], 87% (inactive); in test [4], 109% (inactive); in test [5], 88.1% (inactive); in test [6] (setting [9]), 84.4%; in test [6] (setting [10]) it was 88.1%. Further, the Her2 level in test [2] was 106% (inactive). For the same compound, in test [6] (H69AR cells + 2 uM doxorubicin), the differential viability (reversal) was 3.66% (inactive). Moreover, the inhibition in test [7] was -2.37% (inactive); in test [8], -4.43% (inactive).
With `Cc1ccc(NC(=O)C2CCCN2S(=O)(=O)c2cccc3cccnc23)cc1F` (stereo not given), the viability in test [1] was 98%; in test [3], 98% (inactive); in test [4] it was 102% (inactive); in test [5], 93.7% (inactive); in test [6] (setting [9]), 100%; in test [6] (setting [10]), 93.7%. In test [2], the Her2 level is 97.5% (inactive). In addition, the differential viability (reversal) in test [6] (H69AR cells + 2 uM doxorubicin) is -6.31% (inactive). The inhibition in test [7] is -4% (inactive); in test [8], 3.93% (inactive).
For the compound `CCOC(=O)CNS(=O)(=O)c1c(C)noc1C`, the viability is 110% in test [1]; 110% (inactive) in test [3]; 70.6% (inactive) in test [4]; 107% (inactive) in test [5]; 86.2% in test [6] (setting [9]); 107% in test [6] (setting [10]). For the same compound, the Her2 level in test [2] was 104% (inactive). Further, the differential viability (reversal) in test [6] (H69AR cells + 2 uM doxorubicin) was 20.6% (inactive). Also, the inhibition is -4.47% (inactive) in test [7] and 2.73% (inactive) in test [8].
For `CCSc1nc2ccccc2n1CC(N)=O`, the viability was 102% in test [1]; 102% (inactive) in test [3]; 96.5% (inactive) in test [4]; 88.8% (inactive) in test [5]; 82.2% in test [6] (setting [9]); 88.8% in test [6] (setting [10]). The Her2 level in test [2] was 81% (inactive). In test [6] (H69AR cells + 2 uM doxorubicin), the differential viability (reversal) is 6.57% (inactive). Besides, the inhibition in test [7] was -9.04% (inactive); in test [8], 1.9% (inactive).
`COc1ccc(CN(C(=O)c2cccs2)c2nccs2)cc1OC`: the viability in test [1] was 74%; in test [3] it was 74% (inactive); in test [4], 90.4% (inactive); in test [5], 94.6% (inactive); in test [6] (setting [9]), 99.6%; in test [6] (setting [10]) it was 94.6%. For the same compound, the Her2 level in test [2] is 68.5% (inactive). In addition, the differential viability (reversal) in test [6] (H69AR cells + 2 uM doxorubicin) is -4.98% (inactive). For the same compound, the figures for the inhibition in test [7] and in test [8] were -4.46% (inactive) and -0.98% (inactive), respectively.
As for `CCc1nnc(NC(=O)c2ccc(COc3ccccc3)o2)s1`, the viability was 97% in test [1]; 97% (inactive) in test [3]; 77.9% (inactive) in test [4]; 111% (inactive) in test [5]; 109% in test [6] (setting [9]); 111% in test [6] (setting [10]). In addition, the Her2 level in test [2] is 104% (inactive). Also, the differential viability (reversal) in test [6] (H69AR cells + 2 uM doxorubicin) is 2.33% (inactive). The inhibition is -3.97% (inactive) in test [7] and -4.6% (inactive) in test [8].
Consider `N#CCCCCn1c(-c2cncs2)nc2ccccc21`, for which the viability in test [1] was 93.5%; in test [3], 93.5% (inactive); in test [4], 84.2% (inactive); in test [5], 93.8% (inactive); in test [6] (setting [9]), 80.3%; in test [6] (setting [10]), 93.8%. In addition, the Her2 level in test [2] was 126% (inactive). The differential viability (reversal) in test [6] (H69AR cells + 2 uM doxorubicin) is 13.5% (inactive). Moreover, the inhibition in test [7] was -5% (inactive); in test [8] it was -5.33% (inactive).
`Cc1cc(C(=O)O)ccc1-n1c(C)ccc1C`: the viability in test [1] is 100%; in test [3] it was 100% (inactive); in test [4], 89.6% (inactive); in test [5], 93.2% (inactive); in test [6] (setting [9]), 91.8%; in test [6] (setting [10]) it was 93.2%. The Her2 level in test [2] was 92% (inactive). Also, in test [6] (H69AR cells + 2 uM doxorubicin), the differential viability (reversal) is 1.35% (inactive). In addition, the inhibition in test [7] was 1.32% (inactive); in test [8], -4.52% (inactive).
In the case of `Cc1ccccc1-n1nnnc1SCC(=O)Nc1ccc(S(=O)(=O)N2CCCC2)cc1`, the viability in test [1] was 70.5%; in test [3], 70.5% (inactive); in test [4], 94.6% (inactive); in test [5], 85% (inactive); in test [6] (setting [9]), 88%; in test [6] (setting [10]), 85%. Besides, in test [2], the Her2 level is 100% (inactive). In addition, the differential viability (reversal) in test [6] (H69AR cells + 2 uM doxorubicin) was -2.96% (inactive). The inhibition was 0.53% (inactive) in test [7] and 2.1% (inactive) in test [8].
Take `Cc1ccc(Nc2nc(N)nc(CN3CCCCCC3)n2)cc1`: the viability in test [1] is 79.5%; in test [3], 79.5% (inactive); in test [4], 65.7% (inactive); in test [5], 78.4% (inactive); in test [6] (setting [9]), 88.8%; in test [6] (setting [10]), 78.4%. Moreover, the Her2 level in test [2] was 73.5% (inactive). Moreover, the differential viability (reversal) in test [6] (H69AR cells + 2 uM doxorubicin) is -10.4% (inactive). For the same compound, the inhibition in test [7] was -1.69% (inactive); in test [8], 2.83% (inactive).
Take `CCC(=O)c1ccc(OCC(O)CN2CCN(S(=O)(=O)N3CCCCC3)CC2)cc1` (stereo not given): the viability in test [1] is 91%; in test [3], 91% (inactive); in test [4] it was 105% (inactive); in test [5], 110% (inactive); in test [6] (setting [9]), 92.2%; in test [6] (setting [10]), 110%. In test [2], the Her2 level is 82% (inactive). In test [6] (H69AR cells + 2 uM doxorubicin), the differential viability (reversal) is 18.1% (inactive). Further, the inhibition is -3.33% (inactive) in test [7] and 3.44% (inactive) in test [8].
For `O=C1CC(c2ccc(Cl)cc2)n2nc(N3C(=O)c4ccccc4C3=O)nc2N1` (stereo not given), the viability is 106% in test [1]; 106% (inactive) in test [3]; 95.5% (inactive) in test [4]; 91.8% (inactive) in test [5]; 94.1% in test [6] (setting [9]); 91.8% in test [6] (setting [10]). The Her2 level in test [2] was 93% (inactive). In test [6] (H69AR cells + 2 uM doxorubicin), the differential viability (reversal) is -2.29% (inactive). Further, the inhibition in test [7] is -3.16% (inactive); in test [8], 4.59% (inactive).
For the compound `C/C(=N\O)C(=O)NCc1ccccn1`, the viability in test [1] was 102%; in test [3], 102% (inactive); in test [4], 85.3% (inactive); in test [5] it was 92.2% (inactive); in test [6] (setting [9]) it was 96.4%; in test [6] (setting [10]), 92.2%. Further, in test [2], the Her2 level was 134% (inactive). Besides, the differential viability (reversal) in test [6] (H69AR cells + 2 uM doxorubicin) was -4.16% (inactive). The inhibition in test [7] is 4.61% (inactive); in test [8], 11.2% (inactive).
Consider `COc1ccc2c(C(=O)CN(C)C3CCCCC3)c[nH]c2c1`, for which the viability in test [1] was 115%; in test [3] it was 115% (inactive); in test [4] it was 92.3% (inactive); in test [5] it was 64.7% (inactive); in test [6] (setting [9]), 74.9%; in test [6] (setting [10]), 64.7%. In test [2], the Her2 level was 72.5% (inactive). In addition, in test [6] (H69AR cells + 2 uM doxorubicin), the differential viability (reversal) is -10.2% (inactive). The inhibition in test [7] was -0.92% (inactive); in test [8] it was -0.81% (inactive).

For the origin of these results see PubChem BioAssay.
